Our source for the IC50 values is ChEMBL document CHEMBL1149704, “Virtual screening application of a model of full-length HIV-1 integrase complexed with viral DNA” (Bioorg Med Chem Lett, 2007).

For assay [1], the target named is T1, Human immunodeficiency virus type 1 integrase (Human immunodeficiency virus 1, UniProt Q7ZJM1). Briefly: Inhibition of HIV1 integrase by BioVeris assay. In outline: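 Electrochemiluminescent high-throughput screen measuring HIV-1 integrase strand transfer in the presence of Mg2+, with ruthenium-labelled reagents.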
T1 sequence (Q7ZJM1 whole entry): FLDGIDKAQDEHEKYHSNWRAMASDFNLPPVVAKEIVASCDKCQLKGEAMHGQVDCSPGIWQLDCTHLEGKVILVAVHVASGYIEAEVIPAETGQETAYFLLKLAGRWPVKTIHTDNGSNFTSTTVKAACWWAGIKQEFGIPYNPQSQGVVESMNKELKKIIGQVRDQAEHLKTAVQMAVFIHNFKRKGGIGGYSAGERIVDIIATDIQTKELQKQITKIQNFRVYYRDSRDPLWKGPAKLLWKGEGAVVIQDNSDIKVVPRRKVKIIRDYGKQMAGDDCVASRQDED
The target of assay [2] is T1, Human immunodeficiency virus type 1 integrase. Description: Inhibition of HIV1 integrase 3' processing activity. In outline:
(§1)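 Hits from the electrochemiluminescent screen were confirmed in a gel-based assay with Mg2+. IC50 values were determined separately for 3'-processing and strand transfer.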

Assay [3] has the same target. Description: Inhibition of HIV1 integrase strand transfer activity. In outline: as §1

On to `Cc1n[nH]c(O)c1C(c1ccc(-c2ccc(Cl)c(C(=O)O)c2)o1)c1c(O)n[nH]c1C`, for which the half-maximal inhibitory concentration (IC50) is 121 µM in assay [1], 87 µM in assay [2] and 57 µM in assay [3].

As for `O=C(O)COc1ccccc1/C=N/NC(=O)CSc1nc2ccccc2[nH]1`, the IC50 in assay [1] stood at 780 µM; in assay [2], 155 µM; in assay [3], 120 µM.

On to `C=C(NNC(=O)c1c[nH]c2ccccc12)c1cccc(NC(=O)CCCC(=O)O)c1`, for which the half-inhibitory concentration (IC50) stood at 141 µM in assay [1], 120 µM in assay [2] and 70 µM in assay [3].

On to `Cc1[nH]nc(O)c1CC(=O)N/N=C/c1ccccc1OCC(=O)O`, for which the concentration for half-maximal inhibition (IC50) in assay [1] was found to be 580 µM; in assay [2], 121 µM; in assay [3], 54 µM.

`C=C(NNC(=O)Cc1ccc(O)cc1)c1ccc(NC(=O)CCC(=O)O)cc1`: the IC50 in assay [1] worked out at 292 µM; in assay [2], 204 µM; in assay [3] it was 114 µM.

As for `C=C(NNC(=O)C1CC1c1ccccc1)c1cccc(NC(=O)C2CCCCC2C(=O)O)c1` (stereo unspecified), the IC50 in assay [1] turned out to be 113 µM; in assay [2], 65 µM; in assay [3], 49 µM.

Consider `C=C(NNC(=O)C(C)Oc1ccccc1Cl)c1cccc(NC(=O)C2CCCCC2C(=O)O)c1` (stereo unspecified), for which the IC50 in assay [1] was 182 µM; in assay [2], > 333 µM; in assay [3], > 333 µM.

For `CC(C)n1nc(C(=O)NN/C(=C/CC(=O)O)c2ccc(Br)cc2)c2ccccc2c1=O`, the results for the half-maximal inhibitory concentration (IC50) in assay [1] and in assay [2] were 670 µM and 295 µM, respectively.

On to `O=C(O)CCC(=O)Nc1ccccc1-c1ccccc1NC(=O)CCC(=O)O`, for which the values for the IC50 in assay [1], in assay [2] and in assay [3] were 37 µM, > 333 µM and > 333 µM, respectively.
